# Experimental data as given in ChEMBL document CHEMBL2093137, “WHO-TDR NTD Screening”.
# What was measured:
# Plasmodium falciparum K1 = assay: WHO-TDR: Malaria; assay type: functional, organism-based, Homo sapiens; conditions: Erythrocyte
# Method in brief: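 This whole-organism screen covered 10,000 drug-likeness-filtered and reactive-group-filtered compounds from Life Chemicals. The target was the Plasmodium falciparum K1 strain in human red blood cells, and the readout was antiplasmodial IC50.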
# [1] = WHO-TDR: Cytotoxicity; assay type: toxicity, cell-based; conditions: human, MRC5 cells
# Onchocerca ochengi [2] = assay: (§1) WHO-TDR: Onchocerciasis; assay type: functional; set-up: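 at 12.5 µM on microfilariae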
# Method in brief: (§2)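 Percent inhibition and IC50 describe activity against microfilariae of Onchocerca ochengi or Onchocerca lienalis, used as animal-pathogen substitutes for the human parasite. The compounds tested made up a 10,000-member diverse library from Life Chemicals.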
# [3] = test system: Trypanosoma brucei brucei; assay: WHO-TDR: Human African Trypanosomiasis (HAT); assay type: functional, organism-based; conditions: Squib-427
# Method in brief: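 Screening used a 10,000-compound diverse library supplied by Life Chemicals and filtered for drug-likeness and reactive groups. Whole bloodstream-form parasites of Trypanosoma brucei Squib 427 strain were assayed according to previously published standard procedures, with reference drugs as positive controls. The reported measure is IC50, reflecting antiparasitic potency.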
# Schistosoma mansoni = assay: WHO-TDR: Schistosomiasis; assay type: functional; set-up: concentration or dose not given beside the values
# Method in brief: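 Percent inhibition and IC50 describe activity against whole Schistosoma mansoni worms of the Puerto Rican strain, tested as larvae and/or adults. The compounds screened were a diverse set of 10,000 from Life Chemicals, filtered for drug-likeness and reactive groups. Testing followed previously published standard procedures, with a reference drug as positive control.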
# Onchocerca ochengi [4] = assay: as §1; assay type: functional; set-up: concentration or dose not given beside the values; method in brief: as §2; remark: listed apart in the source
# Trypanosoma cruzi = assay: WHO-TDR: Chagas disease; assay type: functional, organism-based, Homo sapiens; conditions: MRC5
# Method in brief: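 Intracellular amastigotes of the Trypanosoma cruzi Tulahuen CL2 beta-galactosidase strain, grown in MRC-5SV2 human lung fibroblast host cells, were tested in a whole-organism screen. The compounds came from a 10,000-member diverse Life Chemicals library that had been filtered for drug-likeness and reactive groups. Previously published standard procedures were followed, with a reference drug as positive control, and potency is reported as IC50.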
# Leishmania infantum = assay: WHO-TDR: Leishmaniasis; assay type: functional, organism-based, Mus musculus; conditions: Macrophage
# Method in brief: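 The screened collection came from Life Chemicals: 10,000 diverse compounds selected after filtering for drug-likeness and reactive groups. Each was tested in a whole-organism assay against Leishmania infantum MHOM/MA(BE)/67 amastigotes inside murine peritoneal macrophages, using previously published standard procedures and a reference drug as positive control. Results are IC50 values for antiparasitic potency.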
SMILES,IC50 (Plasmodium falciparum K1),IC50 [3],IC50 (Leishmania infantum),IC50 [1],% Inhibition (Onchocerca ochengi [2]),% Inhibition (Schistosoma mansoni),% Inhibition (Onchocerca ochengi [4]),IC50 (Trypanosoma cruzi)
Cc1cc(C(=O)N(CCCN(C)C)c2nc3c(C)ccc(Cl)c3s2)no1,3.3 µg/mL,0.378 µg/mL,4.17 µg/mL,5.07 µg/mL,100%,0%,0%,4.14 µg/mL
O=C(CC1CCCC1)Nc1nc(CSCc2ccc(F)cc2)cs1,3.04 µg/mL,3.5 µg/mL,> 10.9 µg/mL,> 10.9 µg/mL,100%,0%,0%,2.43 µg/mL
COc1ccc(CCC(=O)NCC(c2ccsc2)N2CCc3ccccc3C2)cc1 (configuration not stated),6.14 µg/mL,4.13 µg/mL,> 12.6 µg/mL,> 12.6 µg/mL,100%,0%,0%,4.15 µg/mL
O=C(COc1ccc(F)cc1)NCC(c1ccsc1)N1CCc2ccccc2C1 (configuration not stated),> 12.3 µg/mL,4.19 µg/mL,> 12.3 µg/mL,> 12.3 µg/mL,100%,0%,0%,3.73 µg/mL
CN(C)C(CNS(=O)(=O)c1cc(Cl)ccc1Cl)c1ccsc1 (configuration not stated),7.08 µg/mL,3.82 µg/mL,> 11.4 µg/mL,> 11.4 µg/mL,100%,0%,0%,> 11.4 µg/mL
Cc1ccc(Cl)c2sc(N3CCN(C)CC3)nc12,3.31 µg/mL,3.05 µg/mL,> 9.55 µg/mL,> 9.55 µg/mL,100%,0%,0%,2.38 µg/mL
CSCc1csc(NC(=O)Cc2ccc(Cl)cc2)n1,5.98 µg/mL,3 µg/mL,> 9.38 µg/mL,3.7 µg/mL,100%,0%,75%,2.47 µg/mL
O=C(Nc1nc(CSCc2ccc(F)cc2)cs1)c1ccco1,> 10.5 µg/mL,> 10.5 µg/mL,> 10.5 µg/mL,> 10.5 µg/mL,100%,0%,0%,> 10.5 µg/mL

# Continued, in another order:
IC50 (Plasmodium falciparum K1),IC50 [3],IC50 (Leishmania infantum),SMILES,IC50 [1],% Inhibition (Onchocerca ochengi [2]),% Inhibition (Schistosoma mansoni),% Inhibition (Onchocerca ochengi [4]),IC50 (Trypanosoma cruzi)
> 12.5 µg/mL,> 12.5 µg/mL,> 12.5 µg/mL,Cc1cccc(NC(=O)Cn2nc(C(C)C)c3cnn(-c4ccccc4C)c3c2=O)c1,> 12.5 µg/mL,100%,0%,0%,> 12.5 µg/mL
> 12.6 µg/mL,> 12.6 µg/mL,> 12.6 µg/mL,COc1ccccc1OCC(=O)Nc1nc(CSCc2ccc(F)cc2)cs1,> 12.6 µg/mL,100%,0%,0%,> 12.6 µg/mL
5.78 µg/mL,3.65 µg/mL,> 11.4 µg/mL,NC(=O)c1cc(-c2ccccc2)sc1NC(=O)C1COc2ccccc2O1 (configuration not stated),1.92 µg/mL,100%,25%,0%,3.4 µg/mL
6.93 µg/mL,4.28 µg/mL,> 12.9 µg/mL,COc1ccc(S(=O)(=O)CC(=O)Nc2sc(-c3ccccc3)cc2C(N)=O)cc1,> 12.9 µg/mL,100%,0%,0%,> 12.9 µg/mL
> 10.9 µg/mL,> 10.9 µg/mL,> 10.9 µg/mL,NC(=O)c1cc(-c2ccccc2)sc1NC(=O)c1cc2ccccc2o1,> 10.9 µg/mL,100%,0%,0%,> 10.9 µg/mL
5.1 µg/mL,3.65 µg/mL,> 11.4 µg/mL,NC(=O)c1cc(-c2ccccc2)sc1NC(=O)Cc1ccc2c(c1)OCO2,> 11.4 µg/mL,100%,0%,0%,> 11.4 µg/mL
